Reference: ChEMBL document CHEMBL4017549, “Structural Basis of Inhibition of ERα-Coactivator Interaction by High-Affinity N-Terminus Isoaspartic Acid Tethered Helical Peptides” (J Med Chem, 2017)
Calls of active or inactive are those of the source. The rule behind the calls is not given here.

How the values were obtained:
Homo sapiens [1] = species on record: Homo sapiens; experiment: Selectivity ratio of Kd for recombinant human ERbeta LBD (259 to 498 residues) to Kd for recombinant human ERalpha LBD (301 to 553 residues)
In short: (§1)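 Ratio of KD values, each from fluorescence polarization of 10 nM FITC-peptide titrated with the respective LBD after 40 min in the dark at 298 K, with the matching ligand in buffer (10 μM 17β-estradiol, progesterone or vitamin D3).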

[2] = Drug uptake in human U2OS cells assessed per million cells at 5 uM after 3 hrs by FACS analysis; format: ADME, cell-based
In short: (§2)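 Adherent cells seeded overnight, then exposed to 5 μM FITC-labelled peptide or DMSO in FBS-free medium, 3 h, 37 °C. After PBS washes (three), about 10000 cells per sample analysed by flow cytometry; mean cellular fluorescence intensity calculated. More than two independent experiments, SEM.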

Homo sapiens [3] = species on record: Homo sapiens; experiment: Selectivity ratio of Kd for recombinant human GST-tagged PGR LBD ([…] residues) to Kd for recombinant human ERalpha LBD (301 to 553 residues); in short: as §1
Homo sapiens [4] = species on record: Homo sapiens; experiment: Selectivity ratio of Kd for recombinant human GST-tagged VDR LBD (156 to 453 residues) to Kd for recombinant human ERalpha LBD (301 to 553 residues); in short: as §1
Vitamin D3 receptor = molecular target: T1, Vitamin D3 receptor (Homo sapiens, UniProt P11473); experiment: Binding affinity to recombinant human GST-tagged VDR LBD (156 to 453 residues) expressed in Echerichia coli BL21 star (DE3) after 40 mins in presence of vitamin D3 by fluorescence polarization assay
T1 sequence (P11473 whole entry): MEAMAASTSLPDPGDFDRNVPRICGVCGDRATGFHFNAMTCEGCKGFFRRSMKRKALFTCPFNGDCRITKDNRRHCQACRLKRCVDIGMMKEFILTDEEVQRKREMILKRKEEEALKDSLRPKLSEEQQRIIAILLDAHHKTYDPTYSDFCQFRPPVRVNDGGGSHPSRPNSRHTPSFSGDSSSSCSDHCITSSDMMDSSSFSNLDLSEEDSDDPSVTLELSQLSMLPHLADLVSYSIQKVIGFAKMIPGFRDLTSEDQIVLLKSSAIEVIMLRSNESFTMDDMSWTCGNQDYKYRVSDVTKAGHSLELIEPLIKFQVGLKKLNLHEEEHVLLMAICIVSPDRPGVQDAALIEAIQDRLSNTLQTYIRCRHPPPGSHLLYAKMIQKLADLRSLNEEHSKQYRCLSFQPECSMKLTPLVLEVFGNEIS
In short: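 GST-VDR LBD titrated into 10 nM final FITC-labelled peptide in 20 mM Tris-HCl pH 8.0, 150 mM NaCl, 5% glycerol, 1 mM TCEP containing 10 μM vitamin D3. 40 min dark incubation, polarization at 298 K (ex 480/em 535 nm). KD by nonlinear regression.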

[5] = Drug uptake in human MCF7 cells assessed per million cells at 5 uM after 3 hrs by FACS analysis; format: ADME, cell-based; conditions: mcf7, 3 h; in short: as §2
[6] = molecular target: T2, Estrogen receptor (Homo sapiens) (UniProt P03372); experiment: Binding affinity to recombinant human GFP-fused ERalpha LBD (301 to 553 residues) expressed in Escherichia coli BL21(DE3) in presence of 17beta-estradiol by ITC
T2 sequence (whole entry): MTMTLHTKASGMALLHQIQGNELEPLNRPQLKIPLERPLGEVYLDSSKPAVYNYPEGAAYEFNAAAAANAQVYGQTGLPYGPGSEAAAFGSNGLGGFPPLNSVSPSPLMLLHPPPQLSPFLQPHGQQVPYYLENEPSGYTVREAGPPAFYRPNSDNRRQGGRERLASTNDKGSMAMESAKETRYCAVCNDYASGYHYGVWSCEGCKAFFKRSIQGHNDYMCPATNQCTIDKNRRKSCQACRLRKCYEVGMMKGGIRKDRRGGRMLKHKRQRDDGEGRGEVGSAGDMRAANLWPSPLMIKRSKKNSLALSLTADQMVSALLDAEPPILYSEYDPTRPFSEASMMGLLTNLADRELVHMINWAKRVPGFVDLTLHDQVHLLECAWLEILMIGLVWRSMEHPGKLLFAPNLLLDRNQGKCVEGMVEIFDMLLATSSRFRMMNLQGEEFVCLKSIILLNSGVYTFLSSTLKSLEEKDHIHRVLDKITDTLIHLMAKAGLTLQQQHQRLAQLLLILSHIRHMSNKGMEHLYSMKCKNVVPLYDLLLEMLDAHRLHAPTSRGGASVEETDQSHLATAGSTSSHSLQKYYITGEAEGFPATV
In short: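 ITC at 25 °C. 2 μL injections of 50 μM peptide into 5 μM ERα LBD in 50 mM Tris pH 8.0, 150 mM NaCl, 1 mM TCEP, 0.1 mM 17β-estradiol. Binding isotherm fitted for affinity.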

[7] = Drug uptake in human MCF7 cell nucleus at 5 uM after 3 hrs in presence of 10 nM E2 by DAPI-staining based confocal laser scanning microscopic analysis

- Selectivity ratio (Homo sapiens [1]): 4.4
- Drug uptake [2]: Active
- Selectivity ratio (Homo sapiens [3]): 3.7
- Selectivity ratio (Homo sapiens [4]): > 30
- Kd (Vitamin D3 receptor): > 2 µM
- Drug uptake [5]: Active
- Activity [6]: Active
- Drug uptake [7]: Active
SMILES: CC[C@H](C)[C@@H]1NC(=O)C[C@H](NC(=O)[C@H](CCCNC(=N)N)NC(=O)CCNC(=S)Nc2ccc3c(c2)C(=O)OC32c3ccc(O)cc3Oc3cc(O)ccc32)C(=O)NCC(C(=O)N[C@@H](CCCNC(=N)N)C(=O)NC(CC(C)(C)C)C(=O)NC(CC(C)(C)C)C(=O)N[C@@H](CCC(N)=O)C(N)=O)NC(=O)C(CC(C)(C)C)NC1=O (stereo partly drawn)
